{"source": "ChEMBL document CHEMBL5649168", "about": "“Discovery of a selective catalytic p300/CBP inhibitor that targets lineage-specific tumours” (Nature, 2017)", "key": {"LuCaP-77 CR cell [1]": {"test_system": "LuCaP-77 CR cell", "conditions": "Homo sapiens, dose 100.0 mg/kg, time 7.0 day"}, "[2]": {"target": "T1, CREB-binding protein/Histone acetyltransferase p300 (Homo sapiens, UniProt Q09472+Q92793)", "T1 sequence (Q09472 whole entry, looked up)": "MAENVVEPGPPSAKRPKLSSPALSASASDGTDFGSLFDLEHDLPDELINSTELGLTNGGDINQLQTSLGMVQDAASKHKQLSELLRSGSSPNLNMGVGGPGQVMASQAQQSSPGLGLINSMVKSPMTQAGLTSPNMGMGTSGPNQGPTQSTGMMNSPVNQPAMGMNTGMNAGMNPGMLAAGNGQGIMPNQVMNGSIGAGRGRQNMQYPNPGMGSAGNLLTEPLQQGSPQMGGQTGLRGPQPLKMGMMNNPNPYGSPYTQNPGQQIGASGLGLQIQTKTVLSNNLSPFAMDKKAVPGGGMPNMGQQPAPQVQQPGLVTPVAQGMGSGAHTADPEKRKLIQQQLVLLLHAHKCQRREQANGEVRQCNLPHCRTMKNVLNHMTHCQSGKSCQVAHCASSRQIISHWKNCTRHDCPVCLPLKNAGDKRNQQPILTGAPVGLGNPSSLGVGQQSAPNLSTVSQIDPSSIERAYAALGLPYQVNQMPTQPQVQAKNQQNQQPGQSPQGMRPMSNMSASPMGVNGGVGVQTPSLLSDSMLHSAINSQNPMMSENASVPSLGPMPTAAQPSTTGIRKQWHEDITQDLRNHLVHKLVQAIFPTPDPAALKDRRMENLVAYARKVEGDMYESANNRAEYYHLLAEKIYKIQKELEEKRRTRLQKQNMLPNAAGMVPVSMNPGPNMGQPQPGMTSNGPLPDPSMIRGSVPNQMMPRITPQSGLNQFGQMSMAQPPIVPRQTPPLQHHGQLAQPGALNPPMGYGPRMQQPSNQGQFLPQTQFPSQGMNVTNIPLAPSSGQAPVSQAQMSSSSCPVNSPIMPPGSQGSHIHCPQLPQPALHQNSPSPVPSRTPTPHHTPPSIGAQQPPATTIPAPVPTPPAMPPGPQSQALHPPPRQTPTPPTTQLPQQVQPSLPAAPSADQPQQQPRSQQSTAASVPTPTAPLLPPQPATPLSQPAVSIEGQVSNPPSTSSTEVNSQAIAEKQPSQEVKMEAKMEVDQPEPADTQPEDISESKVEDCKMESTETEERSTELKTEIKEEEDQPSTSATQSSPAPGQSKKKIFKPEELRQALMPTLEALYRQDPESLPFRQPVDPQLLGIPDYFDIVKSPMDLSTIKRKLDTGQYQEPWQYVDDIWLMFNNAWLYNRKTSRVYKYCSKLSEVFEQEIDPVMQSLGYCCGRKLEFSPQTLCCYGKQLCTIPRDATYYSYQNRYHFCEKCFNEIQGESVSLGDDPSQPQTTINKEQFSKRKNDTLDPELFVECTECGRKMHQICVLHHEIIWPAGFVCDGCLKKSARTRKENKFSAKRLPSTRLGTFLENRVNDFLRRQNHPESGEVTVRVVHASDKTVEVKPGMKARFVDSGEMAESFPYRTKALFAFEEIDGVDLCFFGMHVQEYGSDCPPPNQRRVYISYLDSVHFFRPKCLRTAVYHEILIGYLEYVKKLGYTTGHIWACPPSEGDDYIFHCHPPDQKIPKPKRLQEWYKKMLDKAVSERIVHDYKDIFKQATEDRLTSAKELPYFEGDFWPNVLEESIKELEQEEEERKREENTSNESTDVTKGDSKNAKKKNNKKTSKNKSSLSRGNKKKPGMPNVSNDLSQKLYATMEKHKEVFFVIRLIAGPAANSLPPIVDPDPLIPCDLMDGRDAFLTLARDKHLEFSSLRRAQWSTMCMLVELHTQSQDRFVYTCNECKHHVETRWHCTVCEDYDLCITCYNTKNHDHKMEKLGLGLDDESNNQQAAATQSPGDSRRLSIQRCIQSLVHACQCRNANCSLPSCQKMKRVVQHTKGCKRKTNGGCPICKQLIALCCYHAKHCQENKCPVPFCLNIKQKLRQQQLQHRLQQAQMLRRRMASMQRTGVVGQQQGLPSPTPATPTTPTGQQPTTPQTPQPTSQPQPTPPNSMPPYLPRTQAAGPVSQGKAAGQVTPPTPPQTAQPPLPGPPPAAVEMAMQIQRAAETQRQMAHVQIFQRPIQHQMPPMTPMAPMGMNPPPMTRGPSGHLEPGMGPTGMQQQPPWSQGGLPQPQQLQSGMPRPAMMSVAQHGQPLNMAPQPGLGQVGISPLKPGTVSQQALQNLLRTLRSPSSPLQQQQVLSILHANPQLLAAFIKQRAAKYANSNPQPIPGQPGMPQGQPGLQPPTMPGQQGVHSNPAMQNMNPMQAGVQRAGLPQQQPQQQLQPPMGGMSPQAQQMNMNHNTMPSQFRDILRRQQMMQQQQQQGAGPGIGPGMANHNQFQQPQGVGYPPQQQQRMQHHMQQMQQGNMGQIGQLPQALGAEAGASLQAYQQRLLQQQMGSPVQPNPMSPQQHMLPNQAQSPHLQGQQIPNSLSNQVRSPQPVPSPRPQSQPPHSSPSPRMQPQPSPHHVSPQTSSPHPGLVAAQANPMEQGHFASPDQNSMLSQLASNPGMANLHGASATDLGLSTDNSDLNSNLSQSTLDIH", "T1 sequence (Q92793 whole entry, looked up)": "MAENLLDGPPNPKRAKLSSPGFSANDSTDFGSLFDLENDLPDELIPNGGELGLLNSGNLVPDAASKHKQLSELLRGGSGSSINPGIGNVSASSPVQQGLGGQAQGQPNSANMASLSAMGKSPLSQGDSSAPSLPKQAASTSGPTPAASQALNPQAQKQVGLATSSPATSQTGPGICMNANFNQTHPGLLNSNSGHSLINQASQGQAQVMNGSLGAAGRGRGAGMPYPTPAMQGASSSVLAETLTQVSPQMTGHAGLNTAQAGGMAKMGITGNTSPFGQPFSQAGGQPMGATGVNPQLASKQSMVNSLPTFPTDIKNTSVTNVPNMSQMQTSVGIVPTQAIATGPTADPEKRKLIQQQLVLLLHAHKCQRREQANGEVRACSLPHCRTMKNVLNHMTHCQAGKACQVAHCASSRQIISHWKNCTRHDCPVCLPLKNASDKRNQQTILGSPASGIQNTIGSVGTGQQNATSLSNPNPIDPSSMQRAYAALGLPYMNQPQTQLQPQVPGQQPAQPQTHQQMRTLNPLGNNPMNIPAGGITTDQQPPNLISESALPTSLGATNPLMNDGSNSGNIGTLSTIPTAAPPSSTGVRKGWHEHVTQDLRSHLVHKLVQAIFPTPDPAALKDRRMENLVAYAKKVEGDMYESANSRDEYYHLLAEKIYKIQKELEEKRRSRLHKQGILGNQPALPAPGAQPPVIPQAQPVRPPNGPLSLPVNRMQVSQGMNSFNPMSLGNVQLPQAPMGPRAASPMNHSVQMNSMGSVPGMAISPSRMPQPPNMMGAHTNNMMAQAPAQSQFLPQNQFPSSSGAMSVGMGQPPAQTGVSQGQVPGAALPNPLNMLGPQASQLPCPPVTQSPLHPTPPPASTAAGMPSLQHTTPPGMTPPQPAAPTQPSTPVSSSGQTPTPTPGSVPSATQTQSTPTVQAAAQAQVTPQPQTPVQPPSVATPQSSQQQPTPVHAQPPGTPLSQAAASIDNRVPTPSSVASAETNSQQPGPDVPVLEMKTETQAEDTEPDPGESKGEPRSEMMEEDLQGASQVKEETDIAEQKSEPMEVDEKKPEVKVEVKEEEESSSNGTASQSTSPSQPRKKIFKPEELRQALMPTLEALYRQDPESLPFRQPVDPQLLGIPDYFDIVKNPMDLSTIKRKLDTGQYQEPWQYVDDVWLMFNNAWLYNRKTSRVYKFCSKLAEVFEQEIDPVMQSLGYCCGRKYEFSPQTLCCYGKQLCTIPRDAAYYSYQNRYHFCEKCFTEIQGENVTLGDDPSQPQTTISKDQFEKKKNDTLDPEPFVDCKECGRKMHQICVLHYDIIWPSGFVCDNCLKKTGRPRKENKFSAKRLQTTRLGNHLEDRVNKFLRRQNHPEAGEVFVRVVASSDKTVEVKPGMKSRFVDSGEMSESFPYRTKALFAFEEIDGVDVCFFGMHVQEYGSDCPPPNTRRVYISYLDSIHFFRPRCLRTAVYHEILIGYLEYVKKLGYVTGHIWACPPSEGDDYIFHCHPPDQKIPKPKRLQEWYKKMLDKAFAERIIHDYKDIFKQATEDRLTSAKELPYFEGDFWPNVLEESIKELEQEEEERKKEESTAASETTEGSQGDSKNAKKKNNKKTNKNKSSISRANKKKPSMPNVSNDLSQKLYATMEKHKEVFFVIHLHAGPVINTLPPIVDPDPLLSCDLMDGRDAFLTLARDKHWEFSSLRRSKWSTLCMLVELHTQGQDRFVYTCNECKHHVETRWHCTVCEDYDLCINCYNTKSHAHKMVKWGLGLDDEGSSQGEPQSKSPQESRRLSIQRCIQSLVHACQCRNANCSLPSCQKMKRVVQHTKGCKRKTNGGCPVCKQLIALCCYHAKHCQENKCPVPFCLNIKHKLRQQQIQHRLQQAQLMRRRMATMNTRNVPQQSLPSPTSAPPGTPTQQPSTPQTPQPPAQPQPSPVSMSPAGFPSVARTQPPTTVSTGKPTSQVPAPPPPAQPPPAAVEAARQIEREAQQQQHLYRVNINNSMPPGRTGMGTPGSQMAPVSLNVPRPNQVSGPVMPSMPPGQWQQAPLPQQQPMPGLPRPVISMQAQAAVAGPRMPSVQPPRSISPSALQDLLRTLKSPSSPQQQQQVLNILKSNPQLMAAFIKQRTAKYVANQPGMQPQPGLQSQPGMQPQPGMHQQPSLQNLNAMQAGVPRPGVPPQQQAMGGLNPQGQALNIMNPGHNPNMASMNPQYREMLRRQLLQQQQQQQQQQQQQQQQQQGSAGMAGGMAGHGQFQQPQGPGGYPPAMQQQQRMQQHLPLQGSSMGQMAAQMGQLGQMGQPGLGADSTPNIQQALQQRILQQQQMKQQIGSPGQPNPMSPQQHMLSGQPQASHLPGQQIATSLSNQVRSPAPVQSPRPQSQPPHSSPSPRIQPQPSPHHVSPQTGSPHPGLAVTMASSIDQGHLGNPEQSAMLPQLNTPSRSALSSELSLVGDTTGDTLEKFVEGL", "experiment": "Inhibition of p300/CBP in human 22Rv1 cells assessed as reduction in H3K9Ac level incubated for 24 hrs by Hoechst 33342 staining based high content microscopy analysis", "type": "cell-based", "method_in_brief": "(§1)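 Cells received an 8-point half-log dilution series from 10 µM. They were then fixed in 10% formaldehyde (10 min, RT), permeabilised with 0.1% Triton X-100 and blocked with 1% BSA for 1 h. Primary antibodies were applied overnight at 4 °C, followed by Alexa488 anti-rabbit, Alexa555 anti-mouse and Hoechst 33342 for 1 h. Fifteen fields per well were imaged and average mean intensity taken. EC50 came from a sigmoidal fit.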"}, "OCI-Ly3": {"test_system": "OCI-Ly3", "experiment": "Antiproliferative activity against human OCILY3 cells assessed as inhibition of cell viability incubated for 3 to 5 days by Celltiter-Glo luminescent assay", "type": "functional, cell-based"}, "SU-DHL-8": {"test_system": "SU-DHL-8", "experiment": "Antiproliferative activity against human SU-DHL-8 cells assessed as inhibition of cell viability incubated for 3 to 5 days by Celltiter-Glo luminescent assay", "type": "functional, cell-based"}, "CA46": {"test_system": "CA46", "experiment": "Antiproliferative activity against human CA46 cells assessed as inhibition of cell viability incubated for 3 to 5 days by Celltiter-Glo luminescent assay", "type": "functional, cell-based"}, "[3]": {"experiment": "AUC in CB17 SCID mouse xenografted with LuCaP-77 CR cell at 100 mg/kg, ip administered for 7 days", "type": "ADME, organism-based", "conditions": "in vivo, time 7 day"}, "4T1": {"test_system": "4T1", "experiment": "Antiproliferative activity against mouse 4T1 cells assessed as inhibition of cell viability incubated for 3 to 5 days by Celltiter-Glo luminescent assay", "type": "functional, cell-based"}, "A-375": {"test_system": "A-375", "experiment": "Antiproliferative activity against human A-375 cells assessed as inhibition of cell viability incubated for 3 to 5 days by Celltiter-Glo luminescent assay", "type": "functional, cell-based"}, "EMT6": {"test_system": "EMT6", "experiment": "Antiproliferative activity against mouse EMT6 cells assessed as inhibition of cell viability incubated for 3 to 5 days by Celltiter-Glo luminescent assay", "type": "functional, cell-based"}, "[4]": {"target": "cGMP-dependent protein kinase 1 (Homo sapiens, UniProt Q13976)", "experiment": "Inhibition of PKG1alpha (unknown origin)"}, "NCI-H2081": {"test_system": "NCI-H2081", "experiment": "Antiproliferative activity against human NCI-H2081 cells assessed as inhibition of cell viability incubated for 3 to 5 days by Celltiter-Glo luminescent assay", "type": "functional, cell-based"}, "[5]": {"target": "Serine/threonine-protein kinase B-raf (Homo sapiens, UniProt P15056)", "experiment": "Inhibition of B-Raf (unknown origin)"}, "[6]": {"target": "Dual specificity mitogen-activated protein kinase kinase 1 (Homo sapiens, UniProt Q02750)", "experiment": "Inhibition of MEK1 (unknown origin)"}, "[7]": {"experiment": "AUC in CB17 SCID mouse xenografted with LuCaP-77 CR cell at 200 mg/kg, ip administered for 7 days", "type": "ADME, organism-based", "conditions": "in vivo, time 7 day"}, "Pfeiffer": {"test_system": "Pfeiffer", "experiment": "Antiproliferative activity against human Pfeiffer cells assessed as inhibition of cell viability incubated for 3 to 5 days by Celltiter-Glo luminescent assay", "type": "functional, cell-based"}, "[8]": {"target": "Proto-oncogene tyrosine-protein kinase receptor Ret (Homo sapiens, UniProt P07949)", "experiment": "Inhibition of Ret (unknown origin)"}, "[9]": {"target": "Serine/threonine-protein kinase PAK 4 (Homo sapiens, UniProt O96013)", "experiment": "Inhibition of PAK4KD (unknown origin)"}, "LuCaP-77 CR cell [10]": {"test_system": "LuCaP-77 CR cell", "conditions": "Homo sapiens, dose 100.0 mg/kg, time 7.0 day", "remark": "listed apart in the source"}, "SK-MEL-24": {"test_system": "SK-MEL-24", "experiment": "Antiproliferative activity against human SK-MEL-24 cells assessed as inhibition of cell viability incubated for 3 to 5 days by Celltiter-Glo luminescent assay", "type": "functional, cell-based"}, "OCI-Ly7": {"test_system": "OCI-Ly7", "experiment": "Antiproliferative activity against human OCILY7 cells assessed as inhibition of cell viability incubated for 3 to 5 days by Celltiter-Glo luminescent assay", "type": "functional, cell-based"}, "NCI-H522": {"test_system": "NCI-H522", "experiment": "Antiproliferative activity against human NCI-H522 cells assessed as inhibition of cell viability incubated for 3 to 5 days by Celltiter-Glo luminescent assay", "type": "functional, cell-based"}, "NCI-H838": {"test_system": "NCI-H838", "experiment": "Antiproliferative activity against human NCI-H838 cells assessed as inhibition of cell viability incubated for 3 to 5 days by Celltiter-Glo luminescent assay", "type": "functional, cell-based"}, "[11]": {"target": "Casein kinase I isoform alpha (Homo sapiens, UniProt P48729)", "experiment": "Inhibition of Ck1alpha1 (unknown origin)"}, "ULA": {"test_system": "ULA", "experiment": "Antiproliferative activity against human ULA cells assessed as inhibition of cell viability incubated for 3 to 5 days by Celltiter-Glo luminescent assay", "type": "functional, cell-based"}, "MM1.S": {"test_system": "MM1.S", "experiment": "Antiproliferative activity against human MM1.S cells assessed as inhibition of cell viability incubated for 3 to 5 days by Celltiter-Glo luminescent assay", "type": "functional, cell-based"}, "[12]": {"target": "Leukocyte tyrosine kinase receptor (Homo sapiens, UniProt P29376)", "experiment": "Inhibition of LTK (unknown origin)"}, "[13]": {"target": "Bromodomain-containing protein 4 (Homo sapiens, UniProt O60885)", "experiment": "Inhibition of BRD4 (unknown origin)"}, "LuCaP-77 CR cell [14]": {"test_system": "LuCaP-77 CR cell", "conditions": "Homo sapiens, dose 100.0 mg/kg, time 7.0 day", "remark": "listed apart in the source"}, "DOHH-2": {"test_system": "DOHH-2", "experiment": "Antiproliferative activity against human DOHH-2 cells assessed as inhibition of cell viability incubated for 3 to 5 days by Celltiter-Glo luminescent assay", "type": "functional, cell-based"}, "WSU-NHL": {"test_system": "WSU-NHL", "experiment": "Antiproliferative activity against human WSU-NHL cells assessed as inhibition of cell viability incubated for 3 to 5 days by Celltiter-Glo luminescent assay", "type": "functional, cell-based"}, "[15]": {"target": "Dual specificity mitogen-activated protein kinase kinase 2 (Homo sapiens, UniProt P36507)", "experiment": "Inhibition of MEK2 (unknown origin)"}, "[16]": {"target": "T1, CREB-binding protein/Histone acetyltransferase p300", "experiment": "Inhibition of p300/CBP in human 22Rv1 cells assessed as reduction in H3K18Ac level incubated for 1 hr by Hoechst 33342 staining based high content microscopy analysis", "type": "cell-based", "method_in_brief": "as §1"}, "[17]": {"experiment": "Half life in CB17 SCID mouse xenografted with LuCaP-77 CR cell at 100 mg/kg, ip administered for 7 days", "type": "ADME, organism-based", "conditions": "in vivo, time 7 day"}, "Ramos": {"test_system": "Ramos", "experiment": "Antiproliferative activity against human Ramos cells assessed as inhibition of cell viability incubated for 3 to 5 days by Celltiter-Glo luminescent assay", "type": "functional, cell-based"}, "HCC2935": {"test_system": "HCC2935", "experiment": "Antiproliferative activity against human HCC2935 cells assessed as inhibition of cell viability incubated for 3 to 5 days by Celltiter-Glo luminescent assay", "type": "functional, cell-based"}, "LuCaP-77 CR cell [18]": {"test_system": "LuCaP-77 CR cell", "conditions": "Homo sapiens, dose 100.0 mg/kg, time 7.0 day", "remark": "listed apart in the source"}, "[19]": {"target": "Proto-oncogene tyrosine-protein kinase Src (Homo sapiens, UniProt P12931)", "experiment": "Inhibition of Src (unknown origin)"}, "U-937": {"test_system": "U-937", "experiment": "Antiproliferative activity against human U937 cells assessed as inhibition of cell viability incubated for 3 to 5 days by Celltiter-Glo luminescent assay", "type": "functional, cell-based"}, "Daudi": {"test_system": "Daudi", "experiment": "Antiproliferative activity against human Daudi cells assessed as inhibition of cell viability incubated for 3 to 5 days by Celltiter-Glo luminescent assay", "type": "functional, cell-based"}, "[20]": {"target": "T1, CREB-binding protein/Histone acetyltransferase p300", "experiment": "Inhibition of p300/CBP in human 22Rv1 cells assessed as reduction in H3K9Ac level incubated for 3 hrs by Hoechst 33342 staining based high content microscopy analysis", "type": "cell-based", "method_in_brief": "as §1"}, "[21]": {"experiment": "AUC in CB17 SCID mouse xenografted with LuCaP-77 CR cell at 50 mg/kg, ip administered for 7 days", "type": "ADME, organism-based", "conditions": "in vivo, time 7 day"}}, "note": "The source made the active and inactive calls. The rule behind the calls is not given here."}
{"compound": "CNC(=O)Nc1ccc2c(c1)CC[C@@]21OC(=O)N(CC(=O)N(Cc2ccc(F)cc2)[C@@H](C)C(F)(F)F)C1=O", "note": "[A-485]", "values": [{"measurement": "inhibition", "setting": "LuCaP-77 CR cell [1]", "result": "Active"}, {"measurement": "INH", "setting": "[2]", "result": "> 10", "unit": "µM"}, {"measurement": "EC50", "setting": "OCI-Ly3", "result": 490, "unit": "nM"}, {"measurement": "EC50", "setting": "SU-DHL-8", "result": 540, "unit": "nM"}, {"measurement": "EC50", "setting": "CA46", "result": 480, "unit": "nM"}, {"measurement": "AUC at 168 h", "setting": "[3]", "result": 417, "unit": "µg·h/mL"}, {"measurement": "EC50", "setting": "4T1", "result": "> 10000", "unit": "nM"}, {"measurement": "EC50", "setting": "A-375", "result": "> 10000", "unit": "nM"}, {"measurement": "EC50", "setting": "EMT6", "result": 500, "unit": "nM"}, {"measurement": "IC50", "setting": "[4]", "result": "> 10000", "unit": "nM"}, {"measurement": "EC50", "setting": "NCI-H2081", "result": "> 10000", "unit": "nM"}, {"measurement": "IC50", "setting": "[5]", "result": "> 10000", "unit": "nM"}, {"measurement": "IC50", "setting": "[6]", "result": "> 10000", "unit": "nM"}, {"measurement": "AUC at 168 h", "setting": "[7]", "result": 2950, "unit": "µg·h/mL"}, {"measurement": "EC50", "setting": "Pfeiffer", "result": 860, "unit": "nM"}, {"measurement": "IC50", "setting": "[8]", "result": "> 10000", "unit": "nM"}, {"measurement": "IC50", "setting": "[9]", "result": "> 10000", "unit": "nM"}, {"measurement": "inhibition", "setting": "LuCaP-77 CR cell [10]", "result": "Active"}, {"measurement": "EC50", "setting": "SK-MEL-24", "result": "> 10000", "unit": "nM"}, {"measurement": "EC50", "setting": "OCI-Ly7", "result": 1810, "unit": "nM"}, {"measurement": "EC50", "setting": "NCI-H522", "result": 3520, "unit": "nM"}, {"measurement": "EC50", "setting": "NCI-H838", "result": 6990, "unit": "nM"}, {"measurement": "IC50", "setting": "[11]", "result": "> 10000", "unit": "nM"}, {"measurement": "EC50", "setting": "ULA", "result": 550, "unit": "nM"}, {"measurement": "EC50", "setting": "MM1.S", "result": 180, "unit": "nM"}, {"measurement": "IC50", "setting": "[12]", "result": "> 10000", "unit": "nM"}, {"measurement": "IC50", "setting": "[13]", "result": "> 10000", "unit": "nM"}, {"measurement": "inhibition", "setting": "LuCaP-77 CR cell [14]", "result": "inactive"}, {"measurement": "EC50", "setting": "DOHH-2", "result": 750, "unit": "nM"}, {"measurement": "EC50", "setting": "WSU-NHL", "result": 1060, "unit": "nM"}, {"measurement": "IC50", "setting": "[15]", "result": "> 10000", "unit": "nM"}, {"measurement": "INH", "setting": "[16]", "result": 2.39, "unit": "µM"}, {"measurement": "half-life", "setting": "[17]", "result": 1.7, "unit": "h"}, {"measurement": "EC50", "setting": "Ramos", "result": 930, "unit": "nM"}, {"measurement": "EC50", "setting": "HCC2935", "result": "> 10000", "unit": "nM"}, {"measurement": "inhibition", "setting": "LuCaP-77 CR cell [18]", "result": "Active"}, {"measurement": "IC50", "setting": "[19]", "result": "> 10000", "unit": "nM"}, {"measurement": "EC50", "setting": "U-937", "result": "> 10000", "unit": "nM"}, {"measurement": "EC50", "setting": "Daudi", "result": 430, "unit": "nM"}, {"measurement": "INH", "setting": "[20]", "result": "> 10", "unit": "µM"}, {"measurement": "AUC at 168 h", "setting": "[21]", "result": 91.2, "unit": "µg·h/mL"}]}
